The results in this text go back to PubChem BioAssay AID588730 (Vanderbilt Specialized Chemistry Center, 2011).

Activity calls are given as the source filed them.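 Rule for the calls: active = fold shift at most 0.5 or above 2, or agonist peak response under 75 or over 125 percent; inactive = the rest.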

For the experiment, the target named is Metabotropic glutamate receptor 6 (Homo sapiens) (UniProt O15303). Put plainly: Human mGluR6 profiling panel, HEK/GIRK cell-based Tl+ flux, fold shift of glutamate response, mGluR5 PAM selectivity (AID 588730). The settings on record: HEK/GIRK hmGluR6, thallium flux, glutamate CRC fold shift, at 10 µM; for Emax: measured here: glutamate max response with compound. The procedure, abridged:
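Assay system: human mGlu6 in HEK/GIRK cells. Signal: FluoZin2 thallium flux fluorescence. Evaluation: fold shift, ratio of control glutamate EC50 to EC50 with compound.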

Sequence of Metabotropic glutamate receptor 6 (Homo sapiens) (O15303 whole entry, looked up): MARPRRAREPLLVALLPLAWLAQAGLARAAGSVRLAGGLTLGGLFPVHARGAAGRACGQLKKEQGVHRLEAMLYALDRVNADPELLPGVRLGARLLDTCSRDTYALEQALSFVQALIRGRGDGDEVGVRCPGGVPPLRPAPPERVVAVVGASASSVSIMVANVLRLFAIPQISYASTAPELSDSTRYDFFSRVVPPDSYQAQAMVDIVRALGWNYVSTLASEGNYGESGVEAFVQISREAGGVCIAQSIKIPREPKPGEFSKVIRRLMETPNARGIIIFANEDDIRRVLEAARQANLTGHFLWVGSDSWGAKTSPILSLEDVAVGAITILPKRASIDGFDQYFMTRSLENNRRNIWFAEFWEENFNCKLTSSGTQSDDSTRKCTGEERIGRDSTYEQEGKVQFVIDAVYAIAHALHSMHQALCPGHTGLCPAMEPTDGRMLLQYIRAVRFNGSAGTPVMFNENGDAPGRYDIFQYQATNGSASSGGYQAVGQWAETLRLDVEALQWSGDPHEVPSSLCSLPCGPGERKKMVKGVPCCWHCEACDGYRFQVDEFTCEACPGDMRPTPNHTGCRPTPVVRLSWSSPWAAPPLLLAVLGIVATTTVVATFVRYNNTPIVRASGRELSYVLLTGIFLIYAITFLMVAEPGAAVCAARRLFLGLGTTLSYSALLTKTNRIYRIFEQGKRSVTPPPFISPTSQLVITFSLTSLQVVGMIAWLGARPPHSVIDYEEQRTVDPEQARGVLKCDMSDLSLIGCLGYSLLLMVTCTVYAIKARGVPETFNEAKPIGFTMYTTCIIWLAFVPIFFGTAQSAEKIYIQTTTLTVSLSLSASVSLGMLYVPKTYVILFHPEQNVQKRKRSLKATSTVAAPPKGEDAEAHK

With `C[C@@H](NC(=O)c1ccc(C#Cc2cccc(F)c2)cn1)C(C)(C)O`, the fold shift was 1.04 (inactive) and the Emax worked out at 93%.
The matching figures for `CC1(NC(=O)c2ccc(C#Cc3cccc(F)c3)cn2)COC1`: 0.98 (inactive) and 90%.
